Experimental data published in ChEMBL document CHEMBL1135483, “N-Substituted 4-amino-3,3-dipropyl-2(3H)-furanones: new positive allosteric modulators of the GABA(A) receptor sharing electrophysiological properties with the anticonvulsant loreclezole” (2002).
Blank lines part the entries; values can stand above or below the molecule they belong to.

Legend:
[1] = Percent stimulation of GABA-induced currents in Xenopus Oocytes expressing mutant rat GABA-A receptor alpha-1-beta-2(N265S) subunits at 100 uM; format: functional
How it was run: (§1)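 Xenopus laevis oocytes were injected with cRNA for rat receptor subunits and recorded by two-electrode voltage clamp at -80 mV. Bath was 90 mM NaCl, 1 mM KCl, 1 mM MgCl2, 1 mM CaCl2, 10 mM Na-Hepes pH 7.4. GABA giving about 2-4% of maximal current was applied for 20 s alone or with compound, with 4 min washout. Result is % change in current; average of three.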

[2] = target: T1, GABA-A receptor; alpha-1/beta-2/gamma-2 (Rattus norvegicus) (UniProt P18508+P62813+P63138); test: (§2) Percent stimulation of GABA-induced currents in Xenopus Oocytes expressing rat GABA-A receptor alpha-1-beta-2-gamma-2 subunits at 200 uM; format: functional, cell-based
How it was run: (§3)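 Oocytes expressing recombinant rat α1β2γ2 GABA-A receptors (cRNA injected in 5 mM K-Hepes, pH 6.8) were recorded by two-electrode voltage clamp at -80 mV in 90 mM NaCl, 1 mM KCl, 1 mM MgCl2, 1 mM CaCl2, 10 mM Na-Hepes, pH 7.4. Compound was co-applied with GABA at 2-4% of maximal current for 20 s, then 4 min washout. Values are the mean of three assays ± SEM.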

[3] = target: T1, GABA-A receptor; alpha-1/beta-2/gamma-2 (Rattus norvegicus); test: as §2; format: functional, cell-based; how it was run: as §3; remark: listed apart in the source
[4] = target: T1, GABA-A receptor; alpha-1/beta-2/gamma-2 (Rattus norvegicus); test: as §2; format: functional, cell-based; how it was run: as §3; remark: listed apart in the source
[5] = target: T1, GABA-A receptor; alpha-1/beta-2/gamma-2 (Rattus norvegicus); test: Percent stimulation of GABA-induced currents in Xenopus Oocytes expressing rat GABA-A receptor alpha-1-beta-2-gamma-2 subunits at 2 uM; format: functional, cell-based; how it was run: as §3
[6] = target: T2, GABA-A receptor; anion channel (Rattus norvegicus) (UniProt O09028+P15431+P18506+P18508+P19969+P20236+P23574+P23576+P28471+P28473+P30191+P62813+P63079+P63138+Q91ZM7+Q9ES14); test: Displacement of [35S]TBPS from Gamma-aminobutyric acid A (GABA-A) receptor of rat brain membranes at 100 uM; format: cell membranes; conditions: Membrane
How it was run: (§4)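 Rat cerebellum or forebrain (brain minus cerebellum) membranes, about 1 mg/mL protein, were incubated with 2 nM [35S]-TBPS in 50 mM Tris-citrate pH 7.4 plus 200 mM NaBr for 180 min at room temperature. Nonspecific binding was defined with 10 µM TBPS. Samples were filtered on GF/B and counted by scintillation. Result is % displacement; at least three experiments in triplicate.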

[7] = target: T2, GABA-A receptor; anion channel (Rattus norvegicus); test: Displacement of [3H]flunitrazepam from GABA-A receptor of rat brain membranes at 100 uM; format: cell membranes; conditions: Membrane
How it was run: (§5)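 Cerebellar or forebrain rat membranes, about 1 mg/mL protein, were incubated 90 min at 4 °C with 2 nM [3H]flunitrazepam in 50 mM Tris-citrate pH 7.4 with 150 mM NaCl. Nonspecific binding was set with 10 µM diazepam. Samples were filtered on GF/B and counted by scintillation. Result is % displacement or stimulation; at least three experiments in triplicate.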

[8] = target: T2, GABA-A receptor; anion channel (Rattus norvegicus); test: (§6) Displacement of [3H]muscimol from Gamma-aminobutyric acid A (GABA-A) receptor of rat brain membranes at 100 uM; format: cell membranes; conditions: Membrane
How it was run: as §5, with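 “[3H]muscimol” for “[3H]flunitrazepam”, “taken” for “set”, “GABA. Filters” for “diazepam. Samples”, “rinsed twice with ice-cold buffer” for “filtered on GF/B”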

[9] = target: T1, GABA-A receptor; alpha-1/beta-2/gamma-2 (Rattus norvegicus); test: Percent stimulation of GABA-induced currents in Xenopus Oocytes expressing rat GABA-A receptor alpha-1-beta-2-gamma-2 subunits at 20 uM; format: functional, cell-based; how it was run: as §1
[10] = target: T1, GABA-A receptor; alpha-1/beta-2/gamma-2 (Rattus norvegicus); test: Percent stimulation of GABA-induced currents in Xenopus Oocytes expressing rat GABA-A receptor alpha-1-beta-2-gamma-2 subunits at 100 uM; format: functional, cell-based; how it was run: as §1
[11] = tested on: GABA-A receptor alpha-1/beta-2 (Rattus norvegicus); test: Percent stimulation of GABA-induced currents in Xenopus Oocytes expressing rat GABA-A receptor alpha-1-beta-2 subunits at 100 uM
Rattus norvegicus [12] = species: Rattus norvegicus; test: as §6; format: cell membranes; conditions: Membrane
How it was run: as §5, with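 “[3H]muscimol” for “[3H]flunitrazepam”, “taken” for “set”, “GABA. Filters” for “diazepam. Samples”, “rinsed twice with ice-cold buffer” for “filtered on GF/B”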

[13] = target: T2, GABA-A receptor; anion channel (Rattus norvegicus); test: Displacement of [3H]flunitrazepam from GABA-A receptor of rat forebrain tissue at 100 uM; how it was run: as §5
[14] = target: T2, GABA-A receptor; anion channel (Rattus norvegicus); test: Displacement of [3H]flunitrazepam from GABA-A receptor of rat cerebellar tissues at 100 uM; format: protein-complex assay; how it was run: as §5
[15] = target: T2, GABA-A receptor; anion channel (Rattus norvegicus); test: Displacement of [3H]-muscimol from Gamma-aminobutyric acid A (GABA-A) receptor of Rat forebrain at 100 uM
How it was run: as §5, with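 “[3H]muscimol” for “[3H]flunitrazepam”, “taken” for “set”, “GABA. Filters” for “diazepam. Samples”, “rinsed twice with ice-cold buffer” for “filtered on GF/B”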

Rattus norvegicus [16] = species: Rattus norvegicus; test: Displacement of [35S]-TBPS from Gamma-aminobutyric acid A (GABA-A) receptor of rat cerebellar tissue at 100 uM; how it was run: as §4
Rattus norvegicus [17] = species: Rattus norvegicus; test: Displacement of [35S]TBPS from Gamma-aminobutyric acid A (GABA-A) receptor of rat forebrain tissue at 100 uM; how it was run: as §4
[18] = target: T1, GABA-A receptor; alpha-1/beta-2/gamma-2 (Rattus norvegicus); test: Percent stimulation of GABA-induced currents in Xenopus Oocytes expressing rat GABA-A receptor alpha-1-beta-2-gamma-2 subunits at 5 uM; format: functional, cell-based; how it was run: as §1
[19] = target: T1, GABA-A receptor; alpha-1/beta-2/gamma-2 (Rattus norvegicus); test: Percent stimulation of GABA-induced currents in Xenopus Oocytes expressing rat GABA-A receptor alpha-1-beta-2-gamma-2 subunits at 50 uM; format: functional, cell-based; how it was run: as §1

SMILES: CCCC1(CCC)C(=O)OC[C@@H]1NC(=O)OCc1ccccc1 [listing 1 of 2 here]
- Stimulation [1]: 123%

SMILES: CCC1(C)CCSC1=O (centres undefined)
- Stimulation [2]: 192%
- Stimulation [3]: 386%
- Stimulation [4]: 352%
- Stimulation [5]: 10%
- Displacement [6]: 25%
- Displacement [7]: 0%
- Displacement [8]: 0%
- Stimulation [9]: 39%

SMILES: CCCC1(CCC)C(=O)OC[C@H]1NC(=O)OCc1ccccc1
- Stimulation [10]: 104%

SMILES: C=CCOC(=O)N[C@@H]1COC(=O)C1(CCC)CCC (racemic)
- Stimulation [3]: 765%
- Stimulation [4]: 765%
- Stimulation [5]: 26%
- Displacement [6]: 50%
- Displacement (Rattus norvegicus [12]): 0%
- Stimulation [13]: 15%
- Stimulation [14]: 0%
- Stimulation [1]: 627%
- Stimulation [9]: 229%
- Stimulation [11]: 2130%

SMILES: CCCC1(CCC)C(=O)OC[C@H]1NC(=O)OC(C)(C)C (racemic)
- Stimulation [4]: 46%

SMILES: CCCC1(CCC)C(=O)OC[C@H]1NS(=O)(=O)N(C)C (racemic)
- Stimulation [4]: -1%

SMILES: CCCC1(CCC)C(=O)OC[C@H]1NS(=O)(=O)c1ccc(Cl)cc1 (racemic)
- Stimulation [18]: 23%
- Displacement [6]: 85%
- Displacement [7]: -25%
- Displacement [8]: 0%

SMILES: O=C1C[C@H](NCc2ccccc2)CO1 (racemic)
- Stimulation [4]: 0%

SMILES: CCCC1(CCC)C(=O)OC[C@@H]1NC(=O)OCc1ccccc1 (stereo in doubt)
- Stimulation [10]: 279%
- Displacement [6]: 70%
- Displacement [7]: 0%
- Displacement [8]: 0%

Second part, led by results:

- Stimulation [10]: 279%
- Stimulation [11]: 324%
SMILES: CCCC1(CCC)C(=O)OC[C@@H]1NC(=O)OCc1ccccc1 [listing 2 of 2 here]

- Stimulation [3]: 420%
- Stimulation [4]: 420%
- Stimulation [5]: 17%
- Displacement [6]: 65%
- Displacement [7]: -15%
- Displacement [15]: 0%
- Stimulation [9]: 207%
- Stimulation [11]: 557%
SMILES: CCCC1(CCC)C(=O)OC[C@H]1NC(=O)c1ccccc1 (racemic)
- Stimulation [1]: 648%

- Stimulation [4]: 115%
- Displacement [6]: 60%
- Displacement [7]: -14%
- Displacement [8]: 0%
SMILES: C=CCC1(CC=C)C(=O)OC[C@H]1NCc1ccccc1 (racemic)

- Stimulation [4]: -1%
SMILES: C=CC[C@@H]1C(=O)OC[C@H]1NCc1ccccc1 (racemic)

- Stimulation [4]: 73%
- Displacement [6]: 60%
- Displacement [7]: 0%
- Displacement [8]: 0%
SMILES: C=CC[C@H]1C(=O)OC[C@H]1NCc1ccccc1 (racemic)

- Stimulation [4]: 426%
- Displacement [6]: 30%
- Displacement [7]: 0%
- Displacement [8]: 0%
SMILES: CCCC1(CCC)C(=O)OC[C@H]1NC(=O)OCC (racemic)

- Stimulation [4]: 330%
- Displacement [6]: 75%
- Displacement [7]: -25%
- Displacement [15]: 0%
SMILES: CCCC1(CCC)C(=O)OC[C@H]1NC(=O)Oc1ccccc1 (racemic)

- Stimulation [4]: -44%
- Displacement (Rattus norvegicus [16]): 40%
- Displacement (Rattus norvegicus [17]): 70%
- Displacement [7]: -20%
- Displacement [8]: 0%
SMILES: CCCC1(CCC)C(=O)OC[C@H]1NS(=O)(=O)c1ccc(C(F)(F)F)cc1 (racemic)

- Stimulation [4]: -22%
- Displacement [6]: 80%
- Displacement [7]: 0%
- Displacement [8]: 0%
SMILES: CCCC1(CCC)C(=O)OC[C@H]1NS(=O)(=O)c1ccc(OC)cc1 (racemic)

- Stimulation [19]: 4%
- Displacement [6]: 75%
- Displacement [7]: 0%
- Displacement [8]: 0%
SMILES: CCCC1(CCC)C(=O)OC[C@H]1NS(=O)(=O)c1ccc2ccccc2c1 (racemic)

- Stimulation [4]: -16%
SMILES: CCCC1(CCC)C(=O)OC[C@H]1NS(=O)(=O)c1cccs1 (racemic)

- Stimulation [4]: 47%
SMILES: O=C1C[C@H](NC(=O)OCc2ccccc2)CO1 (racemic)
